# Source: PubChem BioAssay (several laboratories)
# Shown are actives, neighbours in structure and some others; about 9.2% of the full set was active somewhere.
# HUVEC prolif 384: human endothelial cell proliferation inhibition. AID 648. HUVEC proliferation, CellTiter-Glo luminescence, 72 h; active compounds read low. actives 1.1% (n = 86,000). viability, % at 10 µM (by protocol);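 active = viability at or below 30%; inactive = viability above 30%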
# ERb coact inh: blocks coactivator binding to human estrogen receptor beta. AID 633. actives 1.3% (n = 86,000). TR-FRET ER-beta LBD / SRC1-Cy5 peptide binding; receptor agonist-loaded with 1 µM estradiol. inhibition, % at 25.6 µM;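 active = compounds whose percent inhibition of the receptor-coactivator binding signal exceeds about 50% in the single-dose screen, limit read from the data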
# Target sequence (Q92731 whole entry, looked up, the tested form may be a part): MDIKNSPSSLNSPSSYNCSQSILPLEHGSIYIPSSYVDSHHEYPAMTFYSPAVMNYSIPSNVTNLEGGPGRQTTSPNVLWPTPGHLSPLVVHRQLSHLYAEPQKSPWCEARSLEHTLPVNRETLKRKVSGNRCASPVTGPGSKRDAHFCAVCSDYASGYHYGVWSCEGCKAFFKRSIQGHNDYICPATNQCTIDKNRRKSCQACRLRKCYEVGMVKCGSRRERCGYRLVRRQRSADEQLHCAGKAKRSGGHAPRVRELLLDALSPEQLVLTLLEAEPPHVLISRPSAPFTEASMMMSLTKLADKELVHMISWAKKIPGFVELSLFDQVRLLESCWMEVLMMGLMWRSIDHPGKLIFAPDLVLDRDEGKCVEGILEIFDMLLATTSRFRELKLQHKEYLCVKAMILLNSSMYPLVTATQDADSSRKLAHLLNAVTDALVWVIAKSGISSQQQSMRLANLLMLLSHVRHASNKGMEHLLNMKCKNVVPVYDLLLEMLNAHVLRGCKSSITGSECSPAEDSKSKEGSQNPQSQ
# H69AR inhibit: blocks growth of human H69AR lung tumor cells | viability, % at 10 µM | actives 6% (n = 85,000) | H69AR lung tumor viability, ATP luminescence, 72 h; active compounds read low;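 active = viability at or below 40%; inactive = viability above 40%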;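 note: multidrug resistant small cell line overexpressing MRP-1 efflux transporter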
# Fibroblast inh: blocks proliferation of human lung fibroblasts; actives 1.1% (n = 85,000); viability, % at 10 µM; LL 47 human lung fibroblast viability, ATP luminescence; active compounds read low; AID 719;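 active = viability at or below 50% in the single dose screen; inactive = viability above 50%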;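 note: compound exposure lasted 72 h before the ATP readout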
#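 Times – overnight cell rest, 72 h compound treatment at 37 °C · Test system – human lung fibroblast line LL 47, low passage · Amount – 1,150 cells in each well · Controls – cell-only wells, no compound · Doses – 0.1% DMSO in all compound wells · Measured by – CellTiter-Glo luminescence · Buffer or medium – IMEM plus 15% FBS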
# ERa SRC1 pot: enhances coactivator binding to human estrogen receptor alpha; P03372; coactivator binding (% of control), % at 25.6 µM; TR-FRET ERalpha-LBD/SRC-Cy5 coactivator binding, 2 h; 100 = basal binding, no effect; actives 1.3% (n = 86,000); AID 639; in the data active = activity above about 200%;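 note: binding measured in presence of low estradiol as agonist stimulus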
# ERa coact inh: blocks coactivator binding to human estrogen receptor alpha | actives 1.7% (n = 86,000) | inhibition, % at 25.6 µM | TR-FRET ER-alpha LBD / SRC-1 peptide, estradiol-bound | P03372 | AID 629; in the data active = inhibition above about 50%
# A number is an active result; . = inactive; / = no result given; [ ] = dose if it differs, or a comment.
SMILES,HUVEC prolif 384,ERb coact inh,H69AR inhibit,Fibroblast inh,ERa SRC1 pot,ERa coact inh
Sc1oc(-c2ccccc2)cc1C=Nc1ccccc1,.,.,26,.,.,.
Cc1onc(-c2ccccc2Cl)c1C(=O)N1CCCc2ccccc21,.,.,23,.,.,.
COCCNC(=O)C(OC(=O)c1cc2oc(C)cc2n1C)C(C)C (configuration not stated),.,.,.,.,.,.
COC(=O)C1=C(C)NC(C)=C(C(=O)OC)C1c1ccc(OC(=O)c2ccco2)cc1,.,.,.,.,.,.
CCOC(=O)N1CCN(C(=O)CCSCCc2ccncc2)CC1,.,.,.,.,.,.
CC1(C)C(=O)Nc2ccccc2N1C(=O)COC(=O)c1ccc(Cl)c(S(=O)(=O)NCc2ccccc2)c1,.,.,.,.,.,.
CCN(C(=O)C1CCN(S(=O)(=O)c2ccc3c(c2)oc(=O)n3C)CC1)c1cccc(C)c1,.,.,.,.,.,.
O=C(NC1=NCCS1)C1CC2CCC1C2 (configuration not stated),.,.,.,.,.,.
C=C(c1ccc(O)cc1)c1ccc(O)cc1,.,.,22.6,/,.,.
c1ccc2oc(-c3nn4c(Cn5cnc6ccccc65)nnc4s3)cc2c1,.,.,.,.,.,.
Cc1ccc(C)c(N(CC(N)=O)S(C)(=O)=O)c1,.,.,.,.,.,.
CCc1ccc2oc(-c3cc(N)ccc3O)nc2c1,.,.,32,.,.,.
CCC(C)(C(=O)NC1CCCC1)N(C(=O)c1ccccn1)c1ccccc1 (configuration not stated),.,.,.,.,.,.
Cc1cc(Nc2nc3ccccc3nc2Cl)n(-c2ccccc2)n1,.,.,36,.,.,.
O=C(CCCn1c(=O)[nH]c2ccsc2c1=O)N1CCN(Cc2ccc3c(c2)OCO3)CC1,.,.,.,.,.,.
Cc1oc(C(=O)O)cc1COc1cccc2cccnc12,.,59.0[fluorescence artefact?],.,.,.,.
O=C(c1c[nH]c(C(=O)C(Cl)(Cl)Cl)c1)c1ccccc1Cl,.,.,23,.,.,.
Cc1cc(Cl)c(S(=O)(=O)Nc2ccc3c(c2)OCO3)cc1OCC(N)=O,.,51,.,.,.,50
CCOC(=O)c1ccc(NC(=O)CSc2nc(C)cc(=O)[nH]2)cc1,.,84[fluorescence artefact?],.,.,.,90
CCCCC[n+]1ccn(C2=C([O-])c3ccccc3C(=O)/C2=N\S(=O)(=O)c2ccccc2)c1,11,.,25,.,.,.
O=C(Nc1nnc(-c2ccco2)s1)C1CC1,.,.,.,.,.,.
COc1ccc(-c2nnc(SCc3nnc(-c4ccccc4)o3)n2-c2ccccc2)cc1,.,.,2.6,.,.,.
C=CCOC(=O)CN1C(=O)c2ccccc2C1=O,.,.,.,.,.,.
Nc1c(Br)cc(Br)c(N2CCCC2=O)c1Br,.,.,.,.,.,.
COc1ccc(OC)c(NC(=O)Cc2coc3ccc4ccccc4c23)c1,.,.,.,.,.,.
SMILES,HUVEC prolif 384,ERb coact inh,H69AR inhibit,Fibroblast inh,ERa SRC1 pot,ERa coact inh
Cc1ccc(S(=O)(=O)NCC2CCC(C(=O)NCCCOC(C)C)CC2)cc1 (configuration not stated),.,/,.,.,/,/
CCOc1ccccc1-c1nc(C(N)=O)c2[nH]c(=O)n(-c3cccc(C)c3)c2n1,.,.,33,.,.,.
CCOC(=O)c1ccccc1NC(=O)c1ccc(F)cc1,.,.,.,.,.,.
COC(=O)C1=C(C)N(CCc2ccc(OC)cc2)C(=O)C1,.,.,.,.,.,.
Cc1ccc(NC(=O)c2ccc(-c3nn(C)c(=O)c4ccccc34)cc2)cc1,.,.,35,.,.,.
COc1ccc2[nH]c(=O)c(-c3noc(-c4ccccc4)n3)cc2c1,.,61[fluorescence artefact?],.,.,.,69[fluorescence artefact?]
CNS(=O)(=O)c1cccc2nsnc12,.,.,.,.,.,.
